From paper PMC5051546 (ACS chemical neuroscience, 2016)
Non-standard residues stand in square brackets, D forms with d. Residues, ends and D or L forms follow the SMILES beside them.

Legend:
[1] = biological target: T1, Aβ(1–40) aggregates (Homo sapiens, UniProt P05067); test: Nanoparticle tracking analysis; type: biochemical
In short: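 Aβ(1-40) stock prepared by dissolving in 50% acetonitrile, relyophilizing, and reconstituting in urea/glycine buffer at 12 mg/mL. Samples: 28 µM Aβ alone or with 1.4 µM test peptide, or peptide alone. Nanosight LM10, 405 nm laser, video capture started immediately. One 60-s video per time point over 2 h, room temperature, camera level 13. Buffers 0.02 µm-filtered. Number concentration taken from the instrument-defined scattering volume. Only particles above ~30 nm are detected.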

[2] = biological target: T1, Aβ(1–40) aggregates; test: Dynamic light scattering; type: biochemical; conditions: 28 μM Aβ, 1.4 μM peptide; 37 °C; 2 h; z-averaged hydrodynamic diameter; Aβ alone 400 nm after 2 h
[3] = biological target: Aβ(1–40) fibril formation (Homo sapiens, UniProt P05067); test: Thioflavin T; type: biochemical; conditions: 28 μM Aβ, 1.4 μM peptide; PBSA, 37 °C, up to 48 h; three replicates
In short: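 Aβ(1-40) stock in urea/glycine buffer, previously relyophilized from 50% acetonitrile. 28 µM Aβ incubated in PBSA at 37 °C alone or with 2.8, 1.4 or 0.28 µM test peptide. At 1 or 4, 24 and 48 h, aliquots mixed with 10 µM ThT in PBS. Excitation 440 nm, emission scanned 460–500 nm. Three serial spectra averaged, ThT/PBS background subtracted, 480 nm intensity compared.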

[4] = biological target: Aβ(1–40) fibrils (Homo sapiens, UniProt P05067); test: Transmission electron microscopy; type: biochemical; conditions: 28 μM Aβ + 1.4 μM peptide; 24 h at 37 °C; PBSA
[5] = Solubility of lyophilized peptide in PBS or water; type: physicochemical

T1 sequence (P05067 672-711 limits assumed): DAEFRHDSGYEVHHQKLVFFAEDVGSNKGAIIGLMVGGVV
Chain of Aβ(1–40) fibrils (P05067 672-711 limits assumed): as above
Chain of Aβ(1–40) fibril formation (P05067 672-711 limits assumed): as above

CC[C@H](C)[C@@H]1NC(=O)[C@H]([C@@H](C)O)NC(=O)[C@H](Cc2ccc(O)cc2)NC(=O)[C@H](CCCNC(=N)N)NC(=O)[C@@H]2CCCN2C(=O)[C@H]2CCCN2C(=O)[C@H]([C@@H](C)O)NC(=O)[C@H](C(C)C)NC(=O)[C@H](C(C)C)NC(=O)[C@H](CCCCN)NC(=O)[C@H](CO)NC(=O)[C@H](CCC(N)=O)NC(=O)[C@H](CO)NC(=O)[C@H](Cc2ccc(O)cc2)NC(=O)[C@H](CO)NC(=O)[C@H](Cc2ccc(O)cc2)NC(=O)[C@@H]2CCCN2C(=O)[C@H](CO)NC(=O)[C@H](CC(C)C)NC(=O)[C@H](CC(C)C)NC(=O)[C@H](C)NC(=O)[C@H](C)NC1=O [CG3] (cyclo(SKVVT[dP]PRYTIAALLSPYSYSQ))
particles from peptide alone (NTA) ([1]; 1.4 μM peptide in the absence of Aβ, detection limit ~30 nm, data not shown): no detectable particles above background
initial particle number concentration relative to Aβ alone (NTA) ([1]; 28 μM Aβ, 1.4 μM peptide, PBSA, room temperature, shortly after mixing): about 2 fold
mean hydrodynamic diameter of aggregates after 2 h (NTA) ([1]; 28 μM Aβ, 1.4 μM peptide, number-averaged): ~ 400 nm
mean hydrodynamic diameter of aggregates shortly after mixing (NTA) ([1]; 28 μM Aβ, 1.4 μM peptide, number-averaged, Aβ alone ~80 nm): 120 nm
effect on size and growth rate of Aβ aggregates (DLS) [2]: size and growth rate of Aβ aggregates increased
inhibition of ThT fluorescence at 20:1 Aβ/peptide [3]: partially inhibited
Aβ aggregate morphology by TEM [4]: still a large number of fibrils, but many appeared to be shorter
solubility ([5]; aqueous buffer): > 650 µg/mL
solubility ([5]; water): > 600 µM
